Source: ChEMBL document CHEMBL4609978, “Synthesis and evaluation of 2'-dihalo ribonucleotide prodrugs with activity against hepatitis C virus” (Bioorg Med Chem, 2020)

What was measured:
[1] = tested on: Hepatitis C virus; experiment: Antiviral activity against HCV genotype 1b Con1 infected in human HuH7 replicon cells assessed as inhibition of viral replication after 3 days by luciferase reporter gene assay; type: functional, organism-based, Hepacivirus hominis; conditions: subtype 1b Con1, Huh-7, 72 h
How it was run: (§1)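 Stable subgenomic replicon cell lines (genotype 1a-H77 or 1b-Con1) carrying a luciferase reporter; compounds added in DMEM with 5% FBS, cells incubated 3 days with or without compound, then lysed and luciferase activity read; EC50 from nonlinear regression fit to 4-parameter logistic equation.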

[2] = Cytotoxicity against human HuH7 cells assessed as reduction in cell viability; type: cell-based, Huh-7; conditions: read-out: TD50 (the source's name)
[3] = tested on: Hepatitis C virus; experiment: Antiviral activity against HCV genotype 1a H77 infected in human HuH7 replicon cells assessed as inhibition of viral replication after 3 days by luciferase reporter gene assay; type: functional, organism-based, Hepacivirus hominis; conditions: subtype 1a H77, Huh-7, 72 h; how it was run: as §1
[4] = Prodrug conversion in Beagle dog liver assessed as nucleotide triphosphate level at 5 mg/kg, po co-dosed with 5 mg/kg sofosbuvir measured after 4 hrs by LC-MS/MS analysis; type: ADME, organism-based, Canis lupus familiaris; conditions: in vivo
How it was run: (§2)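 Beagle dogs (3 per time point) given single oral prodrug 5 mg/kg in EtOH:PEG-400:Phosal 53 MCT (10:30:60, w/w), cassette-dosed with sofosbuvir 5 mg/kg as internal standard; liver biopsies at 4 or 24 h, flash frozen, triphosphate measured by LC-MS/MS.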

[5] = Prodrug conversion in Beagle dog liver assessed as nucleotide triphosphate level at 5 mg/kg, po administered as single dose measured after 24 hrs by LC-MS/MS analysis; type: ADME, organism-based, Canis lupus familiaris; conditions: in vivo
[6] = Prodrug conversion in human primary hepatocytes assessed as nucleotide triphosphate level at 100 uM incubated for 4 hrs followed by compound wash-out for 20 hrs and measured following 4 hrs incubation period by LC-MS/MS analysis; type: ADME, cell-based, Hepatocyte
How it was run: (§3)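 Cryopreserved primary human hepatocytes plated ~55,000 viable cells/well on collagen, medium changed after 4–6 h to Williams E maintenance medium with Geltrex 0.35 mg/mL, overnight at 37 °C; prodrug 100 µM for 4 h, then washed; second plate held a further 20 h drug-free; cells washed with ice-cold HBSS, triphosphate measured by LC-MS/MS at 4 or 24 h.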

[7] = tested on: Hepatitis C virus; experiment: Antiviral activity against HCV genotype 1b Con1 over expressing CES1 infected in human HuH7 replicon cells assessed as inhibition of viral replication after 3 days by luciferase reporter gene assay; type: functional, organism-based, Hepacivirus hominis; conditions: subtype 1b Con1, Huh-7, 72 h
[8] = Unbound drug level in dog plasma; type: ADME, cell-free, Canis lupus familiaris
[9] = Distribution coefficient, logD of compound by HT-LCMS analysis; type: physicochemical; conditions: octanol/water
[10] = Stability in dog plasma assessed as parent compound remaining after 4 hrs; type: ADME, cell-free, Canis lupus familiaris; conditions: read-out: Stability
How it was run: (§4)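 Prodrug incubated 4 h at 37 °C in dog or human plasma; result given as percent parent remaining.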

[11] = Unbound drug level in human plasma; type: ADME, cell-free
[12] = Prodrug conversion in Beagle dog liver assessed as nucleotide triphosphate level at 5 mg/kg, po co-dosed with 5 mg/kg sofosbuvir measured after 24 hrs by LC-MS/MS analysis; type: ADME, organism-based, Canis lupus familiaris; conditions: in vivo; how it was run: as §2
[13] = Prodrug conversion in Beagle dog liver assessed as nucleotide triphosphate level at 5 mg/kg, po administered as single dose measured after 4 hrs by LC-MS/MS analysis; type: ADME, organism-based, Canis lupus familiaris; conditions: in vivo
[14] = Prodrug conversion in human primary hepatocytes assessed as nucleotide triphosphate level at 100 uM incubated for 4 hrs and followed by compound washout for 20 hrs and measured following 24 hrs incubation period by LC-MS/MS analysis; type: ADME, cell-based, Hepatocyte; how it was run: as §3
[15] = Stability in human plasma assessed as parent compound remaining after 4 hrs; type: ADME, cell-free; conditions: read-out: Stability; how it was run: as §4
[16] = Intrinsic clearance in dog hepatocytes; type: ADME, cell-based, Canis lupus familiaris, Hepatocyte; conditions: read-out: CLH (converted)
[17] = Aqueous solubility of compound in pH 7.4 phosphate buffer; type: physicochemical

| Structure (SMILES) | EC50 [1] [nM] | CC50 [2] [nM] | EC50 [3] [nM] | other results |
| --- | --- | --- | --- | --- |
| CC(C)OC(=O)[C@H](C)N[P@](=O)(OC[C@H]1O[C@@H](n2ccc(=O)[nH]c2=O)[C@](F)(Br)[C@@H]1O)Oc1ccccc1 | 2500 | 26500 | 3030 | – |
| CC(C)OC(=O)C(C)(C)NP(=O)(OC[C@H]1O[C@@H](n2ccc(=O)[nH]c2=O)[C@](Cl)(Br)[C@@H]1O)Oc1ccccc1 (stereo partly drawn) | 1380 | – | 1090 | Drug metabolism [4]: 4.2 µM; Drug metabolism [5]: 0.244 µM; Drug metabolism [6]: 157 µM; EC50 [7]: 162 nM; fraction unbound [8]: 0.13; logD [9]: 3.3; remaining at 4 h [10]: 100%; fraction unbound [11]: 0.193; Drug metabolism [12]: 3.43 µM; Drug metabolism [13]: 0.713 µM; Drug metabolism [14]: 40 µM; remaining at 4 h [15]: 100%; CLint scaled [16]: 133 mL/min/kg; solubility [17]: > 200 µM |
| CC(C)OC(=O)[C@H](C)N[P@](=O)(OC[C@H]1O[C@@H](n2ccc(=O)[nH]c2=O)[C@](C)(Cl)[C@@H]1O)Oc1ccccc1 | 167 | > 100000 | 139 | – |
| CC(C)OC(=O)[C@H](C)N[P@](=O)(OC[C@H]1O[C@@H](n2ccc(=O)[nH]c2=O)C(C)(C)C1O)Oc1ccccc1 (single isomer, unassigned) | 4750 | 31600 | 5630 | – |
| CC(C)OC(=O)[C@H](C)N[P@](=O)(OC[C@H]1O[C@@H](n2ccc(=O)[nH]c2=O)[C@@](C)(F)[C@@H]1O)Oc1ccccc1 | > 10000 | > 32000 | > 10000 | – |
| CC(C)OC(=O)[C@H](C)N[P@](=O)(OC[C@H]1O[C@@H](n2ccc(=O)[nH]c2=O)C(Br)(Br)[C@@H]1O)Oc1ccccc1 | 522 | > 100000 | 408 | – |
| CC(C)OC(=O)[C@H](C)N[P@](=O)(OC[C@H]1O[C@@H](n2ccc(=O)[nH]c2=O)C(F)(F)[C@@H]1O)Oc1ccccc1 | 286 | 384 | 226 | – |
| CC(C)OC(=O)[C@H](C)N[P@](=O)(OC[C@H]1O[C@@H](n2ccc(=O)[nH]c2=O)[C@@](Cl)(Br)[C@@H]1O)Oc1ccccc1 | 258 | > 100000 | 200 | – |
| CC(C)OC(=O)[C@H](C)N[P@@](=O)(OC[C@H]1O[C@@H](n2ccc(=O)[nH]c2=O)[C@](Cl)(Br)[C@@H]1O)Oc1ccccc1 | 515 | – | 412 | Drug metabolism [4]: 1.76 µM; Drug metabolism [5]: 0.036 µM; Drug metabolism [6]: 102 µM; EC50 [7]: 218 nM; logD [9]: 3.21; Drug metabolism [12]: 1.26 µM; Drug metabolism [13]: 0.143 µM; Drug metabolism [14]: 24 µM; solubility [17]: > 200 µM |
